ChEMBL document CHEMBL1156382, “New steroidal alkaloids from an undescribed sponge of the genus Corticium” (2001)
Converted amounts (≈) assume the structure as drawn. The source made the active and inactive calls. The calls are words filed in the database; no cut-off is given here.

Columns and labels:
Candida albicans = assay: Antifungal activity against Candida albicans at 25 ug/disk by paper disk method; format: functional; conditions: read-out: IZ
Method in brief: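 Paper disk diffusion against Candida albicans with 25 µg loaded per disk; read-out is the diameter of the clear zone of inhibition, in mm.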

K562 = assay: Cytotoxicity against human K562 cells; format: functional; conditions: read-out: LC50 (the source's name)
Nucleic Acid [1] = assay: Induction of Escherichia coli double stranded DNA cleavage at 10 ug/20 mL by gel electrophoresis; format: nucleic-acid assay
Method in brief: (§1)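 Nucleic acids (double-stranded DNA and 16S rRNA) were isolated from E. coli and exposed to compound at 10 µg/20 mL; cleavage was scored by gel electrophoresis.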

Nucleic Acid [2] = assay: Induction of Escherichia coli 16S rRNA cleavage at 10 ug/20 mL by gel electrophoresis; format: nucleic-acid assay; method in brief: as §1

Row | Compound | zone of inhibition at 25 µg/disc (Candida albicans) | CC50 (K562) | Activity (Nucleic Acid [1]) | Activity (Nucleic Acid [2])
1 | CC(C)=C1CC[N+]([O-])=C1C[C@@H](C)[C@H]1CC[C@H]2C3=CC[C@H]4[C@@H](O)[C@@H](N(C)C)CC[C@]4(C)[C@H]3CC[C@]12C [PLAKINAMINE E] | 12 mm | 0.2 µg/mL (≈ 0.414 µM) | Active | Active
2 | CC(C)=C1CCN=C1C[C@@H](C)[C@H]1CC[C@H]2C3=CC[C@H]4C(=O)[C@@H](N(C)C)CC[C@]4(C)[C@H]3CC[C@]12C [PLAKINAMINE F] | 8 mm | 1.3 µg/mL (≈ 2.8 µM) | inactive | inactive
3 | CC(C)=C1CCN=C1C[C@@H](C)[C@H]1CC[C@H]2C3=CC[C@H]4[C@@H](O)[C@@H](N(C)C)CC[C@]4(C)[C@H]3CC[C@]12C [LOKYSTEROLAMINE A] | 9 mm | 0.9 µg/mL (≈ 1.93 µM) | inactive | inactive
